The results in this text go back to ChEMBL document CHEMBL1151302, “Cytotoxic and leishmanicidal aminoglycosteroids and aminosteroids from Holarrhena curtisii” (J Nat Prod, 1998).

Molecules are shown by their SMILES. Converted amounts (≈) assume the structure as drawn.

The subject of assay [1] is P388. The experiment in a line: Cytotoxicity against mouse P388 cells after 3 days by MTT assay. In kind it is functional, cell-based. To be noted: P388, 72 h. In a few lines:
(§1)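 Cells were kept in MEM with 10% fetal calf serum and kanamycin; the P-388/VCR line also received 0.5 μg/mL vincristine. Cells were seeded at 20 000 cells/mL and tested at eight concentrations, starting from 25 μg/mL in the well. After 3 days of culture, living cells were counted by MTT staining. Each experiment was run three times.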

For the next assay, the system named is Leishmania donovani. The experiment in a line: Antileishmanial activity against Leishmania donovani promastigotes after 6 to 7 hrs. Type of assay: functional, organism-based. In a few lines:
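Promastigotes were maintained in 199 medium with 10% fetal calf serum and kanamycin. They were plated at 10 000 cells/mL and exposed to four sample concentrations, starting from 25 μg/mL in the well.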

The test system of assay [2] is P388. In words: Cytotoxicity against vincristine-resistant mouse P388 cells after 3 days by MTT assay. In kind it is functional, cell-based. To be noted: P388, 72 h. The essentials: as §1
For assay [3], the system named is P388. In words: Cytotoxicity against adriamycin-resistant mouse P388 cells after 3 days by MTT assay. Type of assay: functional, cell-based. To be noted: P388, 72 h. In a few lines:
as §1

The test system of a further assay is HL-60. In words: Cytotoxicity against human HL60 cells after 3 days by MTT assay. In kind it is functional, cell-based. To be noted: HL-60, 72 h. The essentials:
as §1
(Tetrazolium assays rely on reduction of a dye to a coloured formazan, in cell work by metabolically active cells.)

A word on the IC50: it is the concentration at which inhibition is half-maximal.

With `CN[C@H]1[C@@H](OC)C[C@H](O[C@H]2CC[C@@]3(C)[C@@H](CC[C@@H]4[C@@H]3CC[C@]3(C)[C@H](C(C)=O)CC[C@]43O)C2)O[C@@H]1C`, the IC50 with P388 [1] amounted to 17 µg/mL (≈ 34.6 µM); in the assay on Leishmania donovani, 6.25 µg/mL (≈ 12.7 µM); in the assay on P388 [2], 10.1 µg/mL (≈ 20.5 µM); in the assay on P388 [3], 10.4 µg/mL (≈ 21.2 µM); in the assay on HL-60, 0.01 µg/mL (≈ 0.0203 µM).

As to `CO[C@H]1C[C@H](O[C@H]2CC[C@@]3(C)[C@@H](CC[C@@H]4[C@@H]3CC[C@]3(C)[C@@H](C(C)=O)CC[C@]43O)C2)O[C@H](C)[C@H]1N`, the IC50 with P388 [1] stood at 4 µg/mL (≈ 8.37 µM); with Leishmania donovani it was 1.56 µg/mL (≈ 3.27 µM); in the assay with P388 [2], 3.5 µg/mL (≈ 7.33 µM); in the assay with P388 [3], 11.5 µg/mL (≈ 24.1 µM); with HL-60, 2.6 µg/mL (≈ 5.44 µM).

On to `CC(=O)[C@H]1C[C@H](O)[C@H]2[C@@H]3CC=C4C[C@H](N)CC[C@]4(C)[C@H]3CC[C@@]21C`, for which the IC50 is 4.1 µg/mL (≈ 12.4 µM) with P388 [1]; greater than 1.56 µg/mL in the assay with Leishmania donovani; 1.4 µg/mL (≈ 4.22 µM) in the assay with P388 [2]; 3.6 µg/mL (≈ 10.9 µM) in the assay with P388 [3]; 1.2 µg/mL (≈ 3.62 µM) with HL-60.

Turning to `CC(=O)[C@H]1CC[C@]2(O)[C@@H]3CC[C@H]4C[C@H](N)CC[C@]4(C)[C@H]3CC[C@]12C`, the IC50 was found to be 3.6 µg/mL (≈ 10.8 µM) in the assay with P388 [1]; 6.25 µg/mL (≈ 18.7 µM) in the assay with Leishmania donovani; 3.4 µg/mL (≈ 10.2 µM) in the assay on P388 [2]; 8.6 µg/mL (≈ 25.8 µM) with P388 [3]; 10.1 µg/mL (≈ 30.3 µM) in the assay with HL-60.

With `CO[C@H]1C[C@H](O[C@H]2CC[C@@]3(C)[C@@H](CC[C@@H]4[C@@H]3CC[C@]3(C)[C@H](C(C)=O)CC[C@]43O)C2)O[C@H](C)[C@H]1N`, the concentration for half-maximal inhibition (IC50) in the assay with P388 [1] amounted to 10.5 µg/mL (≈ 22 µM); in the assay on Leishmania donovani, 6.25 µg/mL (≈ 13.1 µM); in the assay with P388 [2] it was 10.2 µg/mL (≈ 21.4 µM); in the assay on P388 [3], 13.5 µg/mL (≈ 28.3 µM); with HL-60, 0.21 µg/mL (≈ 0.44 µM).

As to `CN[C@H]1[C@@H](OC)C[C@H](O[C@H]2CC[C@@]3(C)[C@@H](CC[C@@H]4[C@@H]3CC[C@]3(C)[C@@H](C(C)=O)CC[C@]43O)C2)O[C@@H]1C` [HOLACURTINE], the IC50 was determined as 4.2 µg/mL (≈ 8.54 µM) in the assay on P388 [1]; 1.56 µg/mL (≈ 3.17 µM) in the assay on Leishmania donovani; 2.8 µg/mL (≈ 5.69 µM) in the assay on P388 [2]; 3.4 µg/mL (≈ 6.91 µM) in the assay on P388 [3]; 0.86 µg/mL (≈ 1.75 µM) with HL-60.

In the case of `CO[C@H]1C[C@H](O[C@H]2CC[C@@]3(C)C(=CC[C@@H]4[C@@H]3CC[C@]3(C)[C@@H](C(C)=O)C[C@H](O)[C@]43O)C2)O[C@H](C)[C@H]1N` [HOLACURTINOL], the IC50 in the assay with P388 [1] was found to be 16 µg/mL (≈ 32.5 µM); in the assay on Leishmania donovani, 6.25 µg/mL (≈ 12.7 µM); with P388 [2] it was 10 µg/mL (≈ 20.3 µM); in the assay with P388 [3], 10.4 µg/mL (≈ 21.2 µM); in the assay on HL-60, 2.6 µg/mL (≈ 5.29 µM).

With `CC(=O)[C@H]1CC[C@H]2[C@@H]3CC=C4C[C@H](N)CC[C@]4(C)[C@H]3CC[C@]12C` [HOLAMINE], the IC50 in the assay on P388 [1] turned out to be 0.91 µg/mL (≈ 2.88 µM); in the assay with Leishmania donovani it was 0.39 µg/mL (≈ 1.24 µM); in the assay with P388 [2], 0.83 µg/mL (≈ 2.63 µM); with P388 [3] it was 0.85 µg/mL (≈ 2.69 µM); in the assay on HL-60, 0.2 µg/mL (≈ 0.634 µM).
